Measurements taken from ChEMBL document CHEMBL1255201, “A novel arylethynyltriazole acyclonucleoside inhibits proliferation of drug-resistant pancreatic cancer cells” (2010).

Test system: MIA PaCa-2
Test: Growth inhibition of human MIAPaCa2 cells after 48 hrs by MTT assay
Format: functional
Outline: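 Cells seeded at 15,000/well, attached overnight, then medium replaced with fresh medium alone (control) or medium containing compound; 48 h at 37 °C, 5% CO2. Viable cells quantified by MTT colorimetric assay.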

For Nc1ccn([C@@H]2O[C@H](CO)[C@@H](O)C2(F)F)c(=O)n1 [GEMCITABINE], the “inhibition (INH)” value was 30%.
